# Assay results: ChEMBL document CHEMBL1133473, “Synthesis and antiviral activity of 4-benzyl pyridinone derivatives as potent and selective non-nucleoside human immunodeficiency virus type 1 reverse transcriptase inhibitors” (J Med Chem, 2000)
# Where “and” joins values, the source holds several entries; their conditions need not be identical. Equal values may be shown once.
# What was measured:
# MT4 [1] = experiment: Cytotoxicity against MT-4 cells infected with HIV-1 AZTres; assay type: functional; conditions: Homo sapiens
# [2] = Cytotoxicity against PBMC cells infected with HIV-1 IIIB strain; assay type: functional; conditions: Human immunodeficiency virus 1, PBMC
# CEM-SS [3] = experiment: Tested for inhibitory concentration on HIV-I Lai wild type in CEM-SS cell line; assay type: functional, cell-based; conditions: Homo sapiens
# How it was run: (§1)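 CEM-SS lymphocytic cells infected with 100 TCID50 of HIV-1 LAI, or of the nevirapine-resistant N119 strain carrying an RT codon 181 mutation. Virus adsorbed 30 min, unbound virus removed by two washes, then cells cultured 5 days with serial compound dilutions. Read-out: RT activity of particles released into the supernatant. IC50 from a computer median effect plot of dose-effect data.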
# [4] = test system: Human immunodeficiency virus 1; experiment: Inhibitory concentration against HIV-1 Bal/Mono; assay type: functional, organism-based
# How it was run: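 Macrophage-tropic HIV-1 Bal in monocyte-derived macrophages kept serum-free in AIM V medium with 100 U/mL GM-CSF. Virus output measured as supernatant particle-associated RT activity.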
# [5] = test system: Human immunodeficiency virus 1; experiment: Tested for cytotoxic concentration on HIV-I nevirapine resistant strain.; assay type: functional
# How it was run: (§2)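 CEM-SS cells, uninfected, cultured 5 days with compound. Compounds were taken from a DMSO solution at 10^-2 M (10^-3 M or lower if insoluble), diluted 1:100 in medium, then serially diluted in medium.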
# [6] = (§3) Selectivity index is the ratio of CC50 to IC50 against HIV-1 nevirapine resistant strain; assay type: functional
# [7] = Cytotoxicity against PBMC cells infected with HIV-2 D 194; assay type: functional; conditions: Human immunodeficiency virus 2, PBMC
# [8] = test system: Human immunodeficiency virus 1; experiment: Tested for inhibitory concentration on HIV-I nevirapine resistant strain.; assay type: functional, organism-based; how it was run: as §1
# [9] = Inhibitory concentration against HIV-2 D 194; assay type: functional
# How it was run: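 Cell-based antiviral assay against this HIV-2 isolate. Compounds were dissolved in DMSO as 10^-2 M stocks, or 10^-3 M or lower when insoluble, diluted 1% in culture medium, then serially diluted in medium. Virus production was read as reverse transcriptase activity of particles released into the culture supernatant. IC50 was taken from a median-effect plot of the dose-effect data.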
# [10] = biological target: Human immunodeficiency virus type 1 reverse transcriptase (Human immunodeficiency virus 1, UniProt Q72547); experiment: Tested for inhibitory concentration on HIV-1 Reverse transcriptase in the presence of poly(c)-oligo-(dG)
# How it was run: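 Recombinant HIV-1 RT purified from yeast, 20-50 nM. Reaction at 37 °C for 10 min in 50 mM Tris-HCl pH 8.0, 5 mM MgCl2, 4 mM DTT, 80 mM KCl, BSA, 0.48 A260 units/mL poly(C)-oligo(dG) (5:1), 2 µM dGTP plus [3H]dGTP. Stopped with cold 10% TCA plus 0.1 M pyrophosphate; precipitates filtered, scintillation counted. Compounds dissolved in DMSO.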
# MT4 [11] = experiment: Cytotoxicity against MT-4 cells infected with HIV-1 IIIB strain; assay type: functional; conditions: Homo sapiens
# [12] = Cytotoxicity against Macrophages infected with HIV-1 Bal/Mono; assay type: functional; conditions: Human immunodeficiency virus 1
# [13] = test system: Human immunodeficiency virus 1; experiment: Inhibitory concentration against HIV-1 IIIB strain; assay type: functional, organism-based
# How it was run: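 MT4 cells infected with HIV-1 IIIB; antiviral effect read as protection from virus-induced cytopathogenicity by MTT. Compounds taken from DMSO stock, diluted in culture medium.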
# CEM-SS [14] = experiment: Tested for cytotoxic concentration on HIV-I Lai wild type in CEM-SS cell line; assay type: functional; conditions: Homo sapiens; how it was run: as §2
# [15] = test system: Human immunodeficiency virus 1; experiment: Inhibitory concentration against HIV-1 AZTres.; assay type: functional, organism-based
# How it was run: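 AZT-resistant HIV-1 isolate A018 G910-6 tested in cell culture; virus production measured as RT activity of particles released into the culture supernatant.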
# [16] = test system: Human immunodeficiency virus 1; experiment: Selectivity index is the ratio of CC50 to IC50; assay type: functional
# [17] = test system: Human immunodeficiency virus 1; experiment: as §3; assay type: functional
smiles,measurement,setting,value
CCc1c(C)nc(O)c(N)c1Cc1cc(C)cc(C)c1,CC50,MT4 [1],> 10000 nM
same,CC50,[2],> 10000 nM
same,IC50,CEM-SS [3],17 nM
same,IC50,[4],130 nM
same,CC50,[5],> 10000 nM
same,SI,[6],> 10
same,CC50,[7],> 10000 nM
same,IC50,[8],1000 nM
same,IC50,[9],> 10000 nM
same,IC50,[10],100 nM
same,CC50,MT4 [11],> 10000 nM
same,CC50,[12],> 10000 nM
same,IC50,[13],310 nM
same,IC50,[13]; Human immunodeficiency virus 1,500 nM
same,CC50,CEM-SS [14],> 10000 nM
same,IC50,[15],4350 nM
same,SI,[16],>588
CCc1c(C)[nH]c(=O)c(N(C)C)c1Cc1cc(C)cc(C)c1,CC50,MT4 [1],> 1000 nM
same,CC50,[2],> 1000 nM
same,IC50,CEM-SS [3],0.2 nM
same,IC50,[4],0.004 nM
same,SI,[17],>25
same,CC50,[5],> 1000 nM
same,CC50,[7],> 1000 nM
same,IC50,[8],40 nM
same,IC50,[9],> 1000 nM
same,IC50,[10],20 nM
same,CC50,MT4 [11],> 1000 nM
same,CC50,[12],> 1000 nM
same,IC50,[13],2.4 nM and 0.58 nM
same,CC50,CEM-SS [14],> 1000 nM
same,IC50,[15],0.2 nM
same,SI,[16],>5000
CC(C)=CCN1Cc2cc(Cl)cc3[nH]c(=S)n(c23)C[C@@H]1C,CC50,[5],> 10000 nM
same,IC50,[8],> 10000 nM
CCOCn1c(Cc2cc(C)cc(C)c2)c(C(C)C)c(=O)[nH]c1=O,IC50,CEM-SS [3],0.6 nM
same,CC50,CEM-SS [14],43000 nM
same,SI,[16],72000
CCc1cc(N)c(O)nc1C,IC50,CEM-SS [3],30000 nM
same,CC50,CEM-SS [14],> 100000 nM
same,SI,[16],>3
CCc1c(C)nc(OC)c2c1C(c1cc(C)cc(C)c1)OC(O)(C(C)(C)C)N2 (configuration not stated),IC50,CEM-SS [3],4200 nM
same,CC50,CEM-SS [14],> 10000 nM
same,SI,[16],>2
CCc1cc(NCc2cc(C)c(C)cc2OC)c(O)nc1C,IC50,CEM-SS [3],8 nM
CCc1c(C)nc(OC)c(NC(=O)C(C)(C)C)c1C(O)c1cc(C)cc(C)c1 (configuration not stated),IC50,CEM-SS [3],> 1000 nM
same,CC50,CEM-SS [14],> 1000 nM
Cc1c(Sc2ccccc2)n(COCc2ccccc2)c(=O)[nH]c1=O,IC50,[10],300 nM
CCc1c(C)[nH]c(=O)c(NC)c1Cc1cc(C)cc(C)c1,CC50,MT4 [1],> 10000 nM
same,CC50,[2],> 10000 nM
same,IC50,CEM-SS [3],30 nM
same,IC50,[4],720 nM
same,SI,[17],>5.5 and >10
same,CC50,[5],> 10000 nM
same,CC50,[7],> 10000 nM
same,IC50,[8],1700 nM
same,IC50,[9],> 10000 nM
same,CC50,MT4 [11],> 10000 nM
same,CC50,[12],> 10000 nM
same,CC50,CEM-SS [14],> 10000 nM
same,IC50,[15],76 nM
same,SI,[16],>333
CCc1c(C)[nH]c(=O)c(NC=O)c1Cc1cc(C)cc(C)c1,CC50,MT4 [1],> 10000 nM
same,CC50,[2],> 10000 nM
same,IC50,CEM-SS [3],3 nM
same,IC50,[4],21 nM
same,SI,[17],>3
same,CC50,[5],> 10000 nM
same,CC50,[7],> 10000 nM
same,IC50,[8],2900 nM
same,IC50,[9],> 10000 nM
same,IC50,[10],200 nM
same,CC50,MT4 [11],> 10000 nM
same,CC50,[12],> 10000 nM
same,CC50,CEM-SS [14],> 10000 nM
same,IC50,[15],71 nM
same,SI,[16],>3333
CCc1c(C)nc(OC)c(NC(=O)C(C)(C)C)c1C(OC(C)=O)c1cc(C)cc(C)c1 (configuration not stated),IC50,CEM-SS [3],10000 nM
same,CC50,CEM-SS [14],> 10000 nM
same,SI,[16],>1
CCc1c(C)nc(O)c(NC(C)=O)c1Sc1cc(C)cc(C)c1,IC50,CEM-SS [3],50 nM
same,SI,[16],1600
CCOCn1c(Cc2cc(C)cc(C)c2)c(CC)c(=O)[nH]c1=O,IC50,CEM-SS [3],1.6 nM
same,CC50,CEM-SS [14],207000 nM
same,SI,[16],130000
CCc1c(C)nc(OC)c(NC(=O)C(C)(C)C)c1C(C)(O)c1cc(C)cc(C)c1 (configuration not stated),IC50,CEM-SS [3],> 10000 nM
same,CC50,CEM-SS [14],> 10000 nM
CCc1c(C)nc(OC)c(NC(=O)C(C)(C)C)c1Cc1cc(C)cc(C)c1,IC50,CEM-SS [3],> 100000 nM
same,CC50,CEM-SS [14],> 100000 nM
CCc1cc(NC(=O)C(C)(C)C)c(OC)nc1C,IC50,CEM-SS [3],> 100000 nM
same,CC50,CEM-SS [14],> 100000 nM
CCc1c(C)nc(O)c([N+](=O)[O-])c1Sc1cc(C)cc(C)c1,IC50,[8],260 nM
